Reference: article PMC3048907 (Journal of medicinal chemistry, 2011)

Experiments:
[1] = tested on: A549 cells (microtubules and spindles); test: Immunofluorescence staining of tubulin; assay type: cell-based, human; conditions: for microtubules (α-tubulin immunofluorescence) / mitotic spindles (α-tubulin immunofluorescence): A549, 24 h, 0.1 nM 21, 100 nM colchicine, 1.5 nM pacritaxel, 500 nM doxorubicin; for concentration at which antimicrotubule activity was seen: within 24 hr
tubulin = test: Tubulin assembly assay; assay type: biochemical; conditions: 10 μM tubulin, 20 min at 30 °C, highest concentration evaluated 40 μM
[2] = tested on: KB-VIN (MDR line overexpressing P-glycoprotein); test: Antiproliferative activity assay; assay type: cell-based, human; conditions: SRB assay, three days in culture; NA = not active, 20 μg/mL did not reach 50% inhibition
human tumor cell lines = test: Antiproliferative activity across the human tumor cell line panel; assay type: cell-based
How it was run: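 Cells kept in RPMI-1640 with 25 mM HEPES, 0.25% bicarbonate, 10% FBS and 100 μg/mL kanamycin; trypsinized, seeded at 1500–7500 cells/well. Test compound added from DMSO stock diluted in medium (DMSO ≤0.5% v/v). After 3 days, cells fixed in cold 50% TCA, stained with 0.4% sulforhodamine B, A562 read. GI50 = 50% growth reduction vs untreated; mean of ≥3 determinations.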

KB-VIN cells = test: Verapamil reversal experiments; assay type: cell-based, human; conditions: for effect of verapamil co-treatment on cytotoxic activity (MDR-selectivity): co-treatment with verapamil 1 μg/mL
KB-VIN versus KB = conditions: P-gp overexpressing MDR tumor cell line vs non-MDR; cited from earlier work

CCC1=C(O)c2c(oc(-c3csc4ccccc34)cc2=O)C(CC)(CC)C1=O [Compound 21, 2-(Benzo[b]thiophen-3′-yl)-6,8,8-triethyldesmosdumotin B]
microtubules (α-tubulin immunofluorescence) [1]: undetectable
mitotic spindles (α-tubulin immunofluorescence) [1]: undetectable
fold lower concentration than colchicine for antimicrotubule activity ([1]; A549 cells, 24 hr): 1000 fold
concentration at which antimicrotubule activity was seen ([1]; A549 cells): 0.1 nM

CC(=O)O[C@H]1C(=O)[C@@]2(C)[C@H]([C@H](OC(=O)c3ccccc3)[C@]3(O)C[C@H](OC(=O)[C@H](O)[C@@H](NC(=O)c4ccccc4)c4ccccc4)C(C)=C1C3(C)C)[C@]1(OC(C)=O)CO[C@@H]1C[C@@H]2O [pacritaxel]
microtubules (α-tubulin immunofluorescence) [1]: detectable
mitotic spindles (α-tubulin immunofluorescence) [1]: clearly seen

CCC1=C(O)c2c(oc(-c3ccc4ccccc4c3)cc2=O)C(CC)(CC)C1=O [Compound 11, 2-(Naphthalen-2′-yl)-6,8,8-triethyldesmosdumotin B]
Inhibition of tubulin assembly IC50 ± SD (tubulin): Not obtainable ^c

COc1cc2c(c(OC)c1OC)-c1ccc(OC)c(=O)cc1[C@@H](NC(C)=O)CC2 [colchicine]
microtubules (α-tubulin immunofluorescence) [1]: undetectable
mitotic spindles (α-tubulin immunofluorescence) [1]: undetectable
concentration at which antimicrotubule activity was seen ([1]; A549 cells): 100 nM

COc1cccc2c1C(=O)c1c(O)c3c(c(O)c1C2=O)C[C@@](O)(C(=O)CO)C[C@@H]3O[C@H]1C[C@H](N)[C@H](O)[C@H](C)O1 [doxorubicine]
microtubules (α-tubulin immunofluorescence) [1]: detectable
mitotic spindles (α-tubulin immunofluorescence) [1]: undetectable

CCC1=C(O)c2c(oc(-c3ccccc3)cc2=O)C(CC)(CC)C1=O [Compound 2]
GI50 KB-VIN [2]: active
Inhibition of tubulin assembly IC50 ± SD (tubulin): inactive
IC50 (tubulin; read-out: Inhibition of tubulin assembly IC50 ± SD): > 40 µM
activity against all non-MDR tumor cells (human tumor cell lines): non-active

CCC1=C(O)c2c(oc(-c3csc4ccc(Br)cc34)cc2=O)C(CC)(CC)C1=O [Compound 24, 2-(5′-Bromobenzo[b]thiophen-3′-yl)-6,8,8-triethyldesmosdumotin B]
effect of verapamil co-treatment on cytotoxic activity (MDR-selectivity) (KB-VIN cells): partially reversed

COc1ccc(CCN(C)CCCC(C#N)(c2ccc(OC)c(OC)c2)C(C)C)cc1OC (stereo not shown) [verapamil]
effect of verapamil alone on replication of KB-VIN cells (KB-VIN cells; verapamil 1 μg/mL): no effect

CC1=C(O)C(C)(C)c2oc(-c3ccccc3)cc(=O)c2C1=O [Compound 1, desmosdumotin B]
GI50 KB-VIN [2]: active
activity against all non-MDR tumor cells (human tumor cell lines): non-active
selectivity index [collateral sensitivity (CS), activity ratio of MDR line versus non-MDR line] (KB-VIN versus KB): greater than 20

CCC1=C(O)c2c(oc(-c3cccc4ccsc34)cc2=O)C(CC)(CC)C1=O [Compound 27, 2-(Benzo[b]thiophen-7′-yl)-6,8,8-triethyldesmosdumotin B]
effect of verapamil co-treatment on cytotoxic activity (MDR-selectivity) (KB-VIN cells): partially reversed
